Published values pooled from the literature.
Compare with care: the assays were run in different laboratories.
Target: Dual specificity tyrosine-phosphorylation-regulated kinase 1B (DYRK1B, Homo sapiens, UniProt Q9Y463)

`COCc1c(-c2cc3cc(C)cc(OC)c3s2)c2c(N)ncnn2c1CN1CCNC(=O)C1` gave an inhibition of 71% (cell-free assay, competition with immobilised ligand; 1 µM).
`COc1ccc(COc2ccc(Cc3cnc(N)nc3N)cc2OC)cc1` has a remaining activity of 104% (enzyme activity, inhibitor, radiometric; 0.5 µM).
For `COc1ncccc1-c1cnn2ccc(N3CCN(C(=O)OC(C)C)CC3)nc12`, the remaining binding was 65% (binding, competition with immobilised ligand; 1 µM).
`Cc1nn(C)cc1-c1nc2c(N3CCN(Cc4ccc(Cl)cc4)CC3)c(Cl)cnc2[nH]1` gave a remaining binding of 75% (binding, competition with immobilised ligand; 1 µM).
The remaining activity of `CC(C)(C)c1nc(-c2cccc(NS(=O)(=O)c3c(F)cccc3F)c2F)c(-c2ccnc(N)n2)s1` is reported as 98% (enzyme activity, inhibitor, radiometric; 1 µM).
`Nc1ncc(-c2nc(N3CCOCC3)nc(N3CCOCC3)n2)c(C(F)F)n1` gave a remaining binding of 76% (cell-free assay, competition with immobilised ligand; 10 µM).
`N#CC1(c2ccccn2)CCN(Cc2cc(C(=O)O)c(=O)n3ccccc23)CC1` has a remaining binding of 98% (cell-free assay, competition with immobilised ligand; 1 µM).
`CC#CC(=O)Nc1cc2c(Nc3ccc(F)c(Cl)c3)ncnc2cn1` gave a remaining activity of 103% (enzyme activity, inhibitor, radiometric; 0.5 µM).
`CC(C)(C)c1nc2c(s1)c1nc(N)ncc1c1ccc(NS(=O)(=O)c3c(F)cccc3F)c(F)c12` has a remaining activity of 106% (enzyme activity, inhibitor, radiometric; 1 µM).
The inhibition of `COc1cc(Nc2ncc(F)c(Nc3ccc4c(n3)NC(=O)C(C)(C)O4)n2)cc(OC)c1OC` is reported as 78% (binding, competition with immobilised ligand; 10 µM).
`O=C1NC(=O)C(c2cn(CCCn3ccnc3)c3ccccc23)=C1Nc1ccccc1` has a remaining activity of 56.3% (enzyme activity, inhibitor, radiometric; 0.5 µM).
For `Cn1cc(-c2cccc(N3CCc4c(sc5c4CC(C)(C)C5)C3=O)c2CO)cc(Nc2ccncn2)c1=O`, the inhibition was 2% (enzyme activity, inhibitor; 1 µM).
For `Cn1cncc1[C@@](O)(COc1ccc(C#N)cc1-c1ccc(OC(F)(F)F)cc1)c1ccc(C#N)cc1`, the remaining binding was 38% (cell-free assay, competition with immobilised ligand; 1 µM).
The inhibition of `Cn1cc(-c2cc(F)cc(N3CCn4c(cc5c4CCCC5)C3=O)c2CO)cc(Nc2ccc(N3CCN(C4COC4)CC3)cn2)c1=O` is reported as 6% (enzyme activity, inhibitor; 0.1 µM).
`C=CC(=O)N1CCC[C@@H](n2nc(-c3ccc(Oc4ccccc4)cc3)c3c(N)ncnc32)C1` has a remaining signal of 125% (cell-free assay; 10 µM).
